According to ChEMBL document CHEMBL1128385, “Three-dimensional quantitative structure-activity relationships of somatostatin analogues. 1. Comparative molecular field analysis of growth hormone release-inhibiting potencies” (J Med Chem, 1995):
Where a SMILES comes first, the peptide text is derived from it. Bridges are numbered along the chain shown (N, C = ends). [ ]: non-standard residue; d: D form. Phe(4-NO2) = N[C@@H](Cc1ccc([N+](=O)[O-])cc1)C(=O)O; Phe(4-Cl) = N[C@@H](Cc1ccc(Cl)cc1)C(=O)O; 2Nal = N[C@@H](Cc1ccc2ccccc2c1)C(=O)O; d2Nal = N[C@H](Cc1ccc2ccccc2c1)C(=O)O

Organism: Rattus norvegicus
Assay: In vitro GH release inhibiting potency on anterior pitutaries from adult male rats, relative to somatostatin
Format: functional
Procedure, shortened: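 Rat anterior pituitary cells (adult males, 200-250 g), trypsin/DNase dispersed, plated 2 × 10^5 cells/well, cultured 96 h at 37 °C in serum-supplemented DMEM. After washing, cells were pulsed 3 h at 37 °C with 1 nM GRF(1-29)NH2 ± graded analogue doses in medium 199/1% BSA, quadruplicate wells. Medium GH was measured by double-antibody RIA. Potency relative to somatostatin (=1.0) came from four-point assay (mean of ≥3 experiments) or IC50 comparison.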

Q: For `C[C@@H](O)[C@@H]1NC(=O)[C@H](CCCCN)NC(=O)[C@@H](Cc2c[nH]c3ccccc23)NC(=O)[C@H](Cc2ccc([N+](=O)[O-])cc2)NC(=O)[C@H](Cc2ccccc2)NC(=O)CCCCCCNC(=O)[C@H](Cc2ccccc2)NC1=O` (stereo in doubt), which GHI is on record?
A: 3.5

Q: For `CC(C)[C@H](NC(=O)[C@H](CCCCN)NC(=O)[C@@H](Cc1c[nH]c2ccccc12)NC(=O)[C@H](Cc1ccc(O)cc1)NC(=O)[C@H](Cc1ccc(Cl)cc1)NC(=O)[C@H](N)Cc1ccccc1)C(=O)N[C@@H](Cc1ccccc1)C(=O)N[C@H](C)C(N)=O`, which GHI is on record?
A: 4000

Q: `CC(C)[C@H](NC(=O)[C@H](CCCCN)NC(=O)[C@@H](Cc1c[nH]c2ccccc12)NC(=O)[C@H](Cc1ccc(O)cc1)NC(=O)[C@H](Cc1ccc(Cl)cc1)NC(=O)[C@H](N)Cc1ccccc1)C(=O)N[C@@H](Cc1ccccc1)C(=O)N[C@H](C(N)=O)[C@@H](C)O` (H-[dF][Phe(4-Cl)]Y[dW]KVFT-NH2) was tested. Which GHI did it give?
A: 17

Q: For `C[C@@H](O)[C@@H]1NC(=O)[C@H](CCCCN)NC(=O)[C@@H](Cc2c[nH]c3ccccc23)NC(=O)[C@H](Cc2ccc(Cl)cc2)NC(=O)[C@H](Cc2ccccc2)NC(=O)CCCCCCNC(=O)[C@H](Cc2ccccc2)NC1=O` (stereo in doubt), which GHI is on record?
A: 1.4

Q: How did the GHI turn out when `C[C@@H](O)[C@H](NC(=O)[C@@H]1CSSC[C@H](NC(=O)[C@H](N)Cc2ccc3ccccc3c2)C(=O)N[C@@H](Cc2ccc(O)cc2)C(=O)N[C@H](Cc2c[nH]c3ccccc23)C(=O)N[C@@H](CCCCN)C(=O)N[C@@H]([C@@H](C)O)C(=O)N1)C(N)=O` was run?
A: 0.19

Q: For `C[C@@H](O)[C@@H]1NC(=O)[C@H](CCCCN)NC(=O)[C@@H](Cc2c[nH]c3ccccc23)NC(=O)[C@H](Cc2ccccc2)NC(=O)[C@@H]2CSSC[C@H](NC1=O)C(=O)NCCCCCCC(=O)N2` (stereo in doubt), which GHI is on record?
A: 0.81

Q: `NCCCCC1NC(=O)[C@@H](Cc2c[nH]c3ccccc23)NC(=O)C(Cc2ccccc2)NC(=O)[C@@H]2CCCN2C(=O)C(Cc2ccccc2)NC(=O)[C@H](CO)NC1=O` (single isomer, unassigned) was tested. Which GHI did it give?
A: 0.71

Q: Which GHI does the source give for `CC(C)[C@H](NC(=O)[C@H](CCCCN)NC(=O)[C@@H](Cc1c[nH]c2ccccc12)NC(=O)[C@H](Cc1ccc(O)cc1)NC(=O)[C@H](C)NC(=O)[C@H](N)Cc1ccccc1)C(=O)N[C@@H](C)C(=O)N[C@@H](Cc1ccc2ccccc2c1)C(N)=O` (H-[dF]AY[dW]KVA[2Nal]-NH2) here?
A: 15

Q: How did the GHI turn out when `C[C@@H]1NC(=O)[C@H](Cc2ccccc2)NC(=O)CCCCCCNC(=O)[C@H](Cc2ccccc2)NC(=O)[C@H]([C@@H](C)O)NC(=O)[C@H](CCCCN)NC(=O)[C@@H](Cc2c[nH]c3ccccc23)NC1=O` (stereo in doubt) was run?
A: 6.25

Q: For `CC1C(=O)N[C@@H](Cc2ccccc2)C(=O)NC(Cc2c[nH]c3ccccc23)C(=O)N[C@@H](CCCCN)C(=O)NC([C@@H](C)O)C(=O)N[C@@H](Cc2ccccc2)C(=O)N1C` (single isomer, unassigned), which GHI is on record?
A: 0.29

Q: `CC(C)[C@H](NC(=O)[C@H](CCCCN)NC(=O)[C@@H](Cc1c[nH]c2ccccc12)NC(=O)[C@H](Cc1ccc(O)cc1)NC(=O)[C@H](C)NC(=O)[C@H](N)Cc1ccc2ccccc2c1)C(=O)N[C@@H](C)C(=O)N[C@H](C(N)=O)[C@@H](C)O` (H-[d2Nal]AY[dW]KVAT-NH2) was tested. Which GHI did it give?
A: 435

Q: Which GHI does the source give for `C[C@H](NC(=O)[C@H](N)Cc1ccccc1)C(=O)N[C@@H](Cc1ccccc1)C(=O)N[C@H](Cc1c[nH]c2ccccc12)C(=O)N[C@@H](CCCCN)C(=O)N[C@H](C(=O)N[C@@H](C)C(=O)N[C@H](C(N)=O)[C@@H](C)O)[C@@H](C)O` (H-[dF]AF[dW]KTAT-NH2) here?
A: 2500

Q: How did the GHI turn out when `CC(C)[C@@H]1NC(=O)[C@H](CCCCN)NC(=O)[C@@H](Cc2c[nH]c3ccccc23)NC(=O)[C@H](Cc2ccc(O)cc2)NC(=O)[C@H](NC(=O)[C@H](N)Cc2ccccc2)CSSC[C@@H](C(=O)N[C@@H](Cc2ccc3ccccc3c2)C(=O)O)NC1=O` was run?
A: 0.06

Q: How did the GHI turn out when `CC(C)[C@H](NC(=O)[C@H](CCCCN)NC(=O)[C@@H](Cc1c[nH]c2ccccc12)NC(=O)[C@H](Cc1ccc(O)cc1)NC(=O)[C@H](Cc1ccccc1)NC(=O)[C@H](N)Cc1ccccc1)C(=O)N[C@@H](Cc1ccccc1)C(=O)N[C@H](Cc1ccccc1)C(N)=O` (H-[dF]FY[dW]KVF[dF]-NH2) was run?
A: 11100

Q: With `C[C@@H](O)[C@@H]1NC(=O)C(CCCCN)NC(=O)[C@@H](Cc2c[nH]c3ccccc23)NC(=O)C(Cc2ccc(O)cc2)NC(=O)[C@@H]2CCCN2C(=O)C(Cc2ccccc2)NC1=O` (single isomer, unassigned) as the compound, how does the GHI read?
A: 0.07

Q: For `CC(C)[C@H](NC(=O)[C@H](CCCCN)NC(=O)[C@@H](Cc1c[nH]c2ccccc12)NC(=O)[C@H](Cc1ccc(O)cc1)NC(=O)[C@H](Cc1ccc([N+](=O)[O-])cc1)NC(=O)[C@H](N)Cc1ccccc1)C(=O)N[C@@H](Cc1ccccc1)C(=O)N[C@H](C(N)=O)[C@@H](C)O` (H-[dF][Phe(4-NO2)]Y[dW]KVFT-NH2), which GHI is on record?
A: 159

Q: With `C[C@@H](O)[C@@H]1NC(=O)[C@H](CCCCN)NC(=O)[C@@H](Cc2c[nH]c3ccccc23)NC(=O)[C@H](Cc2ccc(O)cc2)NC(=O)[C@H](Cc2ccccc2)NC(=O)CCCCCCNC(=O)[C@H](Cc2ccccc2)NC1=O` (stereo in doubt) as the compound, how does the GHI read?
A: 1.04

Q: For `NCCCCC1NC(=O)[C@@H](Cc2c[nH]c3ccccc23)NC(=O)C(Cc2ccccc2)NC(=O)[C@H](Cc2ccccc2)NC(=O)CCCCCCNC(=O)C(Cc2ccccc2)NC(=O)C2(CCCC2)NC1=O` (single isomer, unassigned), which GHI is on record?
A: 6.7

Q: With `CC(C)C1NC(=O)[C@H](CCCCN)NC(=O)C(Cc2c[nH]c3ccccc23)NC(=O)[C@H](Cc2ccc(O)cc2)NC(=O)C(C)N(C)C(=O)[C@H](Cc2ccccc2)NC1=O` (single isomer, unassigned) as the compound, how does the GHI read?
A: 0.02

Q: How did the GHI turn out when `C[C@@H](O)[C@@H]1NC(=O)C(CCCCN)NC(=O)[C@@H](Cc2c[nH]c3ccccc23)NC(=O)C(Cc2ccccc2)NC(=O)[C@H](Cc2ccccc2)NC(=O)C(Cc2ccccc2)NC1=O` (single isomer, unassigned) was run?
A: 3.71

Q: With `C[C@H](NC(=O)[C@H](N)Cc1ccccc1)C(=O)N[C@@H](Cc1ccc(O)cc1)C(=O)N[C@H](Cc1c[nH]c2ccccc12)C(=O)N[C@@H](CCCCN)C(=O)N[C@H](C(=O)N[C@@H](C)C(=O)N[C@@H](Cc1ccc2ccccc2c1)C(N)=O)[C@@H](C)O` as the compound, how does the GHI read?
A: 16

Q: For `C[C@@H](O)[C@@H]1NC(=O)[C@H](CCCCN)NC(=O)[C@H](Cc2c[nH]c3cc(F)ccc23)NC(=O)[C@H](Cc2ccccc2)NC(=O)[C@H](Cc2ccccc2)NC(=O)CCCCCCNC(=O)[C@H](Cc2ccccc2)NC1=O` (stereo in doubt), which GHI is on record?
A: 2.4

Q: How did the GHI turn out when `CN[C@H](C)C(=O)N[C@@H](Cc1ccc(O)cc1)C(=O)N[C@H](Cc1c[nH]c2ccccc12)C(=O)N[C@@H](CCCCN)C(=O)N[C@H](C(=O)N[C@@H](Cc1ccccc1)C(N)=O)C(C)C` was run?
A: 20000

Q: `C[C@@H](O)[C@@H]1NC(=O)[C@H](CCCCN)NC(=O)[C@H](Cc2c[nH]c3ccc(F)cc23)NC(=O)[C@H](Cc2ccccc2)NC(=O)[C@H](Cc2ccccc2)NC(=O)CCCCCCNC(=O)[C@H](Cc2ccccc2)NC1=O` (stereo in doubt) was tested. Which GHI did it give?
A: 6.7

Q: With `C[C@@H](O)[C@@H]1NC(=O)[C@H](CCCCN)NC(=O)[C@@H](Cc2c[nH]c3ccccc23)NC(=O)[C@H](Cc2ccc(F)cc2)NC(=O)[C@H](Cc2ccccc2)NC(=O)CCCCCCNC(=O)[C@H](Cc2ccccc2)NC1=O` (stereo in doubt) as the compound, how does the GHI read?
A: 20

Q: For `CC[C@@H]1NC(=O)C(CCCCN)NC(=O)[C@@H](Cc2c[nH]c3ccccc23)NC(=O)C(Cc2ccccc2)NC(=O)[C@@H]2CCCN2C(=O)C(Cc2ccccc2)NC1=O` (single isomer, unassigned), which GHI is on record?
A: 1.25

Q: With `C[C@@H](O)[C@@H]1NC(=O)[C@H](Cc2ccc(N)cc2)NC(=O)[C@H](Cc2cn(C)c3ccccc23)NC(=O)[C@H](Cc2ccccc2)NC(=O)[C@H](Cc2ccccc2)NC(=O)CCCCCCNC(=O)[C@H](Cc2ccccc2)NC1=O` (stereo in doubt) as the compound, how does the GHI read?
A: 1.8

Q: For `CC[C@@H]1NC(=O)[C@H](CCCCN)NC(=O)C(Cc2c[nH]c3ccccc23)NC(=O)[C@H](Cc2ccc(O)cc2)NC(=O)[C@@H]2Cc3ccccc3CN2C(=O)[C@H](Cc2ccccc2)NC1=O` (single isomer, unassigned), which GHI is on record?
A: 0.26

Q: With `C[C@@H](O)[C@@H]1NC(=O)[C@H](CCCCN)NC(=O)[C@@H](Cc2c[nH]c3ccccc23)NC(=O)[C@H](Cc2cscn2)NC(=O)[C@H](Cc2ccccc2)NC(=O)CCCCCCNC(=O)[C@H](Cc2ccccc2)NC1=O` (stereo in doubt) as the compound, how does the GHI read?
A: 5

Q: For `CC(C)[C@@H]1NC(=O)[C@H](CCCCN)NC(=O)[C@@H](Cc2c[nH]c3ccccc23)NC(=O)[C@H](Cc2ccc(O)cc2)NC(=O)[C@@H](NC(=O)[C@H](N)Cc2ccccc2)CSSC[C@@H](C(=O)N[C@@H](Cc2ccc3ccccc3c2)C(N)=O)NC1=O` (H-[dF]CY[dW]KVC[2Nal]-NH2; disulfide 2-7), which GHI is on record?
A: 0.43

Q: How did the GHI turn out when `C[C@@H](O)[C@@H]1NC(=O)[C@H](CCCCN)NC(=O)[C@@H](Cc2c[nH]c3ccccc23)NC(=O)[C@H](Cc2ccccc2)NC(=O)[C@@H](NC(=O)[C@H](N)Cc2ccccc2)CSSC[C@@H](C(=O)N[C@@H](Cc2ccc3ccccc3c2)C(N)=O)NC1=O` was run?
A: 0.22

Q: With `CC(C)[C@@H]1NC(=O)[C@H](CCCCN)NC(=O)[C@@H](Cc2c[nH]c3ccccc23)NC(=O)[C@H](Cc2c[nH]c3ccccc23)NC(=O)[C@H](NC(=O)[C@H](N)Cc2ccccc2)CSSC[C@@H](C(=O)N[C@@H](Cc2ccc3ccccc3c2)C(N)=O)NC1=O` as the compound, how does the GHI read?
A: 0.2

Q: For `CC(C)[C@@H]1NC(=O)[C@H](CCCCN)NC(=O)[C@@H](Cc2c[nH]c3ccccc23)NC(=O)[C@H](Cc2ccc(O)cc2)NC(=O)[C@@H](NC(=O)[C@H](N)Cc2ccc3ccccc3c2)CSSC[C@@H](C(=O)N[C@H](C(=O)O)[C@@H](C)O)NC1=O`, which GHI is on record?
A: 1.07

Q: How did the GHI turn out when `CC(C)[C@@H]1NC(=O)[C@H](CCCCN)NC(=O)[C@@H](Cc2c[nH]c3ccccc23)NC(=O)[C@H](Cc2ccc(O)cc2)NC(=O)[C@@H](NC(=O)[C@H](N)Cc2ccc3ccccc3c2)CSSC[C@@H](C(=O)N[C@@H](Cc2ccc3ccccc3c2)C(N)=O)NC1=O` (H-[d2Nal]CY[dW]KVC[2Nal]-NH2; disulfide 2-7) was run?
A: 11
